In ChEMBL document CHEMBL1147186, “Dibenzothiazoles as novel amyloid-imaging agents” (Bioorg Med Chem, 2007):

Key:
[1] = target: Amyloid-beta precursor protein (Homo sapiens, UniProt P05067); experiment: Displacement of [3H]PIB from beta amyloid in brain homogenate from Alzheimer's patient; type: tissue-based
Summary of the method: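 Competition binding against [3H]PIB (0.05 nM final) in postmortem AD gray-matter homogenate prepared in PBS pH 7.4. Inhibitors at 10^-5 to 10^-12 mol/L (PBS, under 1% DMSO), incubated 37 °C for 1 h. Bound radioligand was collected by GF/B vacuum filtration, washed three times with PBS and scintillation-counted. Nonspecific binding was defined with 10 µM PIB. Ki was obtained by nonlinear regression.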

[2] = Partition coefficient, log P of the compound; type: physicochemical; settings: octanol/water
Summary of the method: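 Shake-flask logP using the [125I] radioligand (RCP >98%) in n-octanol and 0.1 M phosphate buffer pH 7.4. Mixture vortexed 3 min at room temperature and centrifuged 3500 rpm for 5 min. Both phases were weighed and counted; logP is log of the cpm/g octanol to cpm/g buffer ratio. The octanol phase was repartitioned until values were consistent; done in triplicate.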

[3] = tested on: Brain; experiment: Biodistribution in Swiss-Webster mouse brain at 0.185 MBq, iv after 2 mins; type: ADME, organism-based; settings: in vivo
Summary of the method: (§1)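 Radioiodinated tracer in saline/ethylene glycol/ethanol/HCl vehicle, single tail-vein injection under anesthesia into 2-month-old Swiss-Webster mice (n = 3 per time point). Animals killed by heart puncture at 2, 30 and 60 min; brain removed, weighed and gamma-counted. Uptake expressed as % injected dose per gram.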

[4] = tested on: Brain; experiment: Biodistribution in Swiss-Webster mouse brain at 0.185 MBq, iv after 60 mins; type: ADME, organism-based; settings: in vivo, 1 h; summary of the method: as §1
[5] = tested on: Brain; experiment: Biodistribution in Swiss-Webster mouse brain at 0.185 MBq, iv after 30 mins; type: ADME, organism-based; settings: in vivo, 0.5 h; summary of the method: as §1

Chain of Amyloid-beta precursor protein (P05067 whole entry): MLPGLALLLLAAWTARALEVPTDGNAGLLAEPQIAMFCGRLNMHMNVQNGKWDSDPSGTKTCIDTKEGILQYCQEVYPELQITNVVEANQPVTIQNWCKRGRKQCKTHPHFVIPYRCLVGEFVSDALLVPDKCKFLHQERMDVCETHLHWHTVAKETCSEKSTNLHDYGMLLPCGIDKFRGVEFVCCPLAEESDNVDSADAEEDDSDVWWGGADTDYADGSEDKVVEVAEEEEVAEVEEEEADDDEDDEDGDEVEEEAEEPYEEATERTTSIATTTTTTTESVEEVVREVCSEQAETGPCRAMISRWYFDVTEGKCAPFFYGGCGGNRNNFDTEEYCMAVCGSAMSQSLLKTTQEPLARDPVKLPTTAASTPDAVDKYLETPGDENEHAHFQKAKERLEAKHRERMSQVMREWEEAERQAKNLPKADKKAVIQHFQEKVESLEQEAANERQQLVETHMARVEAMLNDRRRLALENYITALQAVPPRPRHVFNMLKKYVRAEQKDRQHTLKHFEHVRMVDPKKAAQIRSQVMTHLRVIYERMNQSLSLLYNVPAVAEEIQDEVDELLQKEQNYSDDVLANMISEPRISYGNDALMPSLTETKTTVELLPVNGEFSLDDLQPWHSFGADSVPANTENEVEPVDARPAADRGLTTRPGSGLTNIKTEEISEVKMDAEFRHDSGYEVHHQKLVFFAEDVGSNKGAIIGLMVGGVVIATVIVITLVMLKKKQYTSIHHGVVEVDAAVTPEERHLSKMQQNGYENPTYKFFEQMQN

SMILES | Ki [1] [nM] | other results
CNc1ccc(-c2nc3ccc(-c4nc5ccc(Cl)cc5s4)cc3s2)cc1 | 6.8 | –
CN(C)c1ccc(-c2nc3ccc(-c4nc5ccc(F)cc5s4)cc3s2)cc1 | 23 | –
Nc1ccc(-c2nc3ccc(-c4nc5ccccc5s4)cc3s2)cc1[125I] | – | logP [2]: 2.7; Drug uptake [3]: 3.71 % ID/g; Drug uptake [4]: 0.43 % ID/g; Drug uptake [5]: 0.78 % ID/g
Nc1ccc(-c2nc3ccc(-c4nc5ccccc5s4)cc3s2)cc1 | 25 | –
CNc1ccc(-c2nc3ccc(-c4nc5ccccc5s4)cc3s2)cc1 | 22 | –
CNc1ccc(-c2nc3ccc(-c4nc5ccc(F)cc5s4)cc3s2)cc1 | 27 | –
COc1ccc2nc(-c3ccc4nc(-c5ccc(N)cc5)sc4c3)sc2c1 | 25 | –

Continued, in another order:

Ki [1] [nM] | SMILES | other results
36 | Nc1ccc(-c2nc3ccc(-c4nc5ccc(F)cc5s4)cc3s2)cc1 | –
21 | Nc1ccc(-c2nc3ccc(-c4nc5ccccc5s4)cc3s2)cc1I | logP [2]: 2.7
34 | Nc1ccc(-c2nc3ccc(-c4nc5ccc(Cl)cc5s4)cc3s2)cc1 | –
